Experimental data from article PMC3240686 (Journal of medicinal chemistry, 2011).

Experiments:
[1] = test system: carrageenan-induced thermal hyperalgesia; experiment: Carrageenan-induced thermal hyperalgesia; format: in vivo; conditions: rats; for block of development of carrageenan-induced hyperalgesia, i.p.: i.p. injection 10 mg/kg; for block of development of carrageenan-induced hyperalgesia, i.p. / block of carrageenan-induced hyperalgesia, oral: 30 min before carrageenan, n=3; for antihyperalgesic effect and its duration: oral 100 mg/kg, n=2, time post-carrageenan; for activity at inhibiting hyperalgesia: carrageenan model
How it was run: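 Under light CO2 (80%)/O2 (20%) anaesthesia, rats received subplantar 1% carrageenan in saline (vehicle: saline) into the right hindpaw. For prophylactic dosing, drug or vehicle was given by gavage or i.p. 30 min before carrageenan. Heat hyperalgesia was measured by the Hargreaves plantar test, with an infrared stimulus from below and a 20 s cut-off. The read-out was change in paw-withdrawal latency (s).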

[2] = Observed acute toxicity in the carrageenan hyperalgesia studies; format: in vivo, rats
[3] = Relative lipophilicity by reversed phase HPLC retention factors; format: physicochemical; conditions: relative to parent compound 7, isocratic conditions
[4] = Cyclic voltammetry in CH2Cl2; format: physicochemical
[5] = test system: mechano-allodynia after CCI of the sciatic nerve; experiment: Chronic constriction injury; format: in vivo; conditions: mice
[6] = octanol-water, slow stir method
[7] = dose 300 mg/kg, 2 h time point, n=6

## CC[n+]1ccccc1-c1c2nc(c(-c3cccc[n+]3CC)c3ccc([n-]3)c(-c3cccc[n+]3CC)c3nc(c(-c4cccc[n+]4CC)c4ccc1[n-]4)C=C3)C=C2.[Mn+3] [Mn(III)-TE-2-PyP^5+, Mn(III) meso-tetrakis[(N-ethyl)pyridinium-2-yl]porphyrin (5+), reference compound]
[1]
  block of development of carrageenan-induced hyperalgesia, i.p.: blocked the development of carrageenan-induced hyperalgesia
[1]; oral gavage 100 mg/kg
  block of carrageenan-induced hyperalgesia, oral: only 7 is able to block hyperalgesia when given orally
[2]; i.p., 3 fold higher dose than the one required to block hyperalgesia
  mortality: 100%

## CC(=O)Nc1ccc(O)cc1 [acetaminophen, reference compound]
[1]; [7]
  % inhibition of hyperalgesia: 20±4%

## CC(=O)Oc1ccccc1C(=O)O [aspirin, reference compound]
[1]; [7]
  % inhibition of hyperalgesia: 50±6%

## CC(C)Cc1ccc(C(C)C(=O)O)cc1 (centres unmarked) [ibuprofen, reference compound]
[1]; [7]
  % inhibition of hyperalgesia: 99±5%

## Mn(III)-5,15-bis(4-acetoxymethyl)phenyl-TCHP [Compound 16a]
[1]
  antihyperalgesic effect and its duration: strong antihyperalgesic effect out to 2 hours post-carrageenan but the effect was lost at 3 hours
[3]
  relative lipophilicity by RPHPLC retention factor: progressively more lipophilic

## Mn(III)-5,15-bis(4-hydroxymethyl)phenyl-TCHP [Compound 15]
[1]
  antihyperalgesic effect and its duration: excellent potency out to the 5 hour time point
[3]
  relative lipophilicity by RPHPLC retention factor: substantially less lipophilic than parent compound 7

## Mn(III)-5,15-bis(4-isobutyryloxymethyl)phenyl-TCHP [Compound 16c]
[1]
  antihyperalgesic effect and its duration: potent anti-hyperalgesic action out to the 5 hour time point
[3]
  relative lipophilicity by RPHPLC retention factor: progressively more lipophilic

## Mn(III)-5,15-bis(4-propionyloxymethyl)phenyl-TCHP [Compound 16b]
[1]
  antihyperalgesic effect and its duration: strong antihyperalgesic effect out to 3 hours with a decline in this effect occurring in the 4–5 hour time period
[3]
  relative lipophilicity by RPHPLC retention factor: progressively more lipophilic

## Mn(III)-5,15-di-phenyl-TCHP Chloride [Compound 10]
[4]; cyclic voltammetry in CH2Cl2
  reversible (presumably porphyrin-based) oxidation potential: 0.89 V. vs. ferrocene
[4]; cyclic voltammetry in CH2Cl2, chemically reversible
  Mn(II/III) couple: −0.79 V vs. ferrocene
[1]
  activity at inhibiting hyperalgesia: active at inhibiting hyperalgesia

## Mn(III)-5, 10, 15, 25-tetrakis-phenyl-TCHP Chloride [Compound 12]
[1]
  activity at inhibiting hyperalgesia: active at inhibiting hyperalgesia

## Mn(III)-TCHP Chloride [Compound 7]
[1]; 100 mg/kg oral gavage at 3 h post carrageenan, 4 hour time point
  reversal of established hyperalgesia: pain at 1 h after dosing: pain was substantially reduced
[1]
  block of development of carrageenan-induced hyperalgesia, i.p.: blocked the development of carrageenan-induced hyperalgesia
[1]; oral gavage 100 mg/kg
  block of carrageenan-induced hyperalgesia, oral: able to block hyperalgesia when given orally
[1]; oral gavage 100 mg/kg, for 2 h
  % inhibition of hyperalgesia: ~100%
[1]; oral gavage 100 mg/kg, out to 5 h
  inhibitory effect at late time: substantial inhibitory effect maintained out to 5 h
[5]; oral 10–100 mg/kg
  effect on withdrawal responses of contralateral paws: no effect
[5]; oral 10–100 mg/kg at time of peak mechano-allodynia, n=4
  reversal of neuropathic pain (mechano-allodynia): rapid, dose-dependent and near-to-maximal reversal of neuropathic pain within 1h post-dosing
[5]; oral, at time of peak reversal, n=4
  95% CI of ED50: 15.64 to 51.67 mg/kg/day
[5]; oral, day 7 after CCI, at time of peak reversal, n=4
  ED50, reversal of mechano-allodynia: 28 mg/kg
[2]; doses at least 6–8 fold higher than the one needed to block hyperalgesia
  acute toxicity: no observable acute toxicities
[6]
  LogP: 3.77
